According to ChEMBL document CHEMBL2176944, “2-(3-Oxo-1,3-diphenylpropyl)malonic acids as potent allosteric ligands of the PIF pocket of phosphoinositide-dependent kinase-1: development and prodrug concept” (J Med Chem, 2012):
The source made the active and inactive calls. The calls are words filed in the database; no cut-off is given here.

Legend:
[1] = target: T1, 3-phosphoinositide-dependent protein kinase 1 (Homo sapiens) (UniProt O15530); experiment: Activation of PDK1 in IGF-I-stimulated HEK293 cells assessed as decrease of phosphorylation of S6K activation loop at 50 uM after 2 hrs by Western blot analysis; format: cell-based
T1 sequence (whole entry): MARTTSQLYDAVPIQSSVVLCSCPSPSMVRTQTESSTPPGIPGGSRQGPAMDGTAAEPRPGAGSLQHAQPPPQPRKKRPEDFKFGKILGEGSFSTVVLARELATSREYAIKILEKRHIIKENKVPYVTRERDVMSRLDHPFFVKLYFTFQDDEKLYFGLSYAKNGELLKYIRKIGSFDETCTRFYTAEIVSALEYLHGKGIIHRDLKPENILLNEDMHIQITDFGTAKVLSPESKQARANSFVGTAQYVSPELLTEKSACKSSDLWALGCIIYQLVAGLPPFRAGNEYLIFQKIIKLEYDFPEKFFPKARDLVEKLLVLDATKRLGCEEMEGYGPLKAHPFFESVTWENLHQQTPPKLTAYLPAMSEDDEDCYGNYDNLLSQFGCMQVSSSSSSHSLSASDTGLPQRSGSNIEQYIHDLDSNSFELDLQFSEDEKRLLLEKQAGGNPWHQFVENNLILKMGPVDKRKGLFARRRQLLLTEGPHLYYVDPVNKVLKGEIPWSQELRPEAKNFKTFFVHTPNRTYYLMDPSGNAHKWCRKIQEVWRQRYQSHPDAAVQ
How it was run: (§1)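 HEK293 cells in DMEM with 10% FBS were serum-starved 24 h, then given 50 μM compound or DMSO for 2 h and stimulated with IGF-I (10 ng/mL) for 20 min. For S6K and PKCζ, cells were first transiently transfected with GST-fusions of full-length S6K[T412E] and PKCζ (PEI). These proteins were pulled down on glutathione sepharose and immunoblotted for activation-loop phosphorylation (S6K Thr229, PKCζ Thr410), normalized to anti-GST. For PKB, untransfected cell lysates were immunoblotted with phospho-specific antibodies.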

L6 [2] = experiment: Prodrug conversion in rat L6 cells assessed as prodrug degradation at 20 uM after 1 hr by mass spectroscopy analysis; format: ADME, cell-based; conditions: l6, 1 h
[3] = Hydrolysis half life of the compound; format: physicochemical
How it was run: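 Chemical stability of the ester prodrug was measured in cell-free medium at 37 °C, giving the half-life of spontaneous hydrolysis.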

L6 [4] = experiment: Cellular uptake in rat L6 cells at 20 uM after 5 mins by mass spectroscopy analysis; format: ADME, cell-based; conditions: l6, 5 min
How it was run: (§2)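 Confluent rat L6 cells in serum-free DMEM were exposed to 20 μM ester prodrug for 5–90 min. Cells were then washed with cold PBS, trypsinized and counted. Carbamazepine was added as internal standard, and samples were acidified with HCl and extracted with ethyl acetate. Prodrug and free dicarboxylic acid were quantified by HPLC-MS/MS on a C18 column with TFA-containing gradients. DMSO-treated cells served as control.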

L6 [5] = experiment: Prodrug conversion in rat L6 cells assessed as reduction half life of prodrug at 20 uM […] by mass spectroscopy analysis; format: ADME, cell-based; conditions: l6, 20 µM
L6 [6] = experiment: Prodrug conversion in rat L6 cells assessed as production of 2-(3-Oxo-1-phenyl-3-(4-(trifluoromethyl)phenyl)propyl)malonic acid level in cytoplasm at 20 uM […] by mass spectroscopy analysis relative to control; format: ADME, cell-based; conditions: l6, 20 µM
[7] = target: T1, 3-phosphoinositide-dependent protein kinase 1 (Homo sapiens); experiment: Activation of PDK1 in IGF-I-stimulated HEK293 cells assessed as decrease of phosphorylation of PKCzeta at Thr410 at 50 uM after 2 hrs by Western blot analysis; format: cell-based; how it was run: as §1
L6 [8] = experiment: Prodrug conversion in rat L6 cells assessed as production of 2-(3-Oxo-1-phenyl-3-(4-(trifluoromethyl)phenyl)propyl)malonic acid level at 20 uM after 1 hr by mass spectroscopy analysis; format: ADME, cell-based; conditions: l6, 1 h; how it was run: as §2
[9] = target: T1, 3-phosphoinositide-dependent protein kinase 1 (Homo sapiens); experiment: Activation of PDK1 in IGF-I-stimulated HEK293 cells assessed as decrease of phosphorylation of PKB T-loop at 50 uM after 2 hrs by Western blot analysis; format: cell-based; how it was run: as §1
L6 [10] = experiment: Prodrug conversion in rat L6 cells assessed as production of 2-(3-Oxo-1-phenyl-3-(4-(trifluoromethyl)phenyl)propyl)malonic acid level in cytoplasm at 20 uM […] by HPLC analysis; format: ADME, cell-based; conditions: l6, 20 µM

In the case of `CC(=O)OCOC(=O)C(C(=O)OCOC(C)=O)C(CC(=O)c1ccc(C(F)(F)F)cc1)c1ccccc1` (stereo not given), the Activity [1] is reported as “Active”, the Drug metabolism (L6 [2]) is reported as over 90% and the half-life [3] is reported as 4.8 h. The Drug uptake (L6 [4]) was “Active”, the t1/2 (L6 [5]) was 4.3 min and the “fold change (FC)” value (L6 [6]) was 67. The Activity [7] was “inactive”, the Drug metabolism (L6 [8]) was 80 µM and the Activity [9] was “inactive”. The Drug metabolism (L6 [10]) was “Active”.
